Reference: ChEMBL document CHEMBL4184245, “Multiple-step, one-pot synthesis of 2-substituted-3-phosphono-1-thia-4-aza-2-cyclohexene-5-carboxylates and their corresponding ethyl esters” (Bioorg Med Chem Lett, 2018)
The source made the active and inactive calls. The rule behind the calls is not given here.

What was measured:
RG2 [1] = assay: Induction of autophagy in rat RG2 cells assessed as increase in LC3-II level at 100 uM pre-incubated for 15 mins before bafilomycin-A1 addition and further incubated for 4 hrs by Western blotting method; type: functional, cell-based
RG2 [2] = assay: Induction of autophagy in rat RG2 cells assessed as increase in LC3-II level at 10 uM pre-incubated for 15 mins before bafilomycin-A1 addition and further incubated for 4 hrs by Western blotting method; type: functional, cell-based
[3] = Apparent permeability of the compound across apical side to basolateral side in human Caco2 cells at 10 uM incubated for 2 hrs by LC-MS/MS method; type: ADME, cell-based; conditions: Caco-2
Procedure, shortened: (§1)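 Permeability was measured across Caco-2 epithelial monolayers.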

[4] = Apparent permeability of the compound across basolateral to apical side in human Caco2 cells at 10 uM incubated for 2 hrs by LC-MS/MS method; type: ADME, cell-based; conditions: Caco-2; procedure, shortened: as §1
RG2 [5] = assay: Induction of autophagy in rat RG2 cells assessed as optimum compound level causing increase in LC3-II level pre-incubated for 15 mins before bafilomycin-A1 addition and further incubated for 4 hrs by Western blotting method; type: functional
Procedure, shortened: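 Cells were tested at 1, 10 and 100 μM. The optimum concentration for autophagy stimulation was estimated from these few levels in preliminary single-series experiments.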

[6] = Efflux ratio in human Caco2 cells at 10 uM incubated for 2 hrs by LC-MS/MS method; type: ADME, cell-based; conditions: Caco-2

| Compound | Activity (RG2 [1]) | Activity (RG2 [2]) | Papp A→B at 2 h, 10 µM [3] [×10⁻⁶ cm/s] | Papp B→A at 2 h, 10 µM [4] [×10⁻⁶ cm/s] | Activity (RG2 [5]) [µM] | efflux ratio at 2 h, 10 µM [6] |
| --- | --- | --- | --- | --- | --- | --- |
| O=C(O)C1=CSC[C@@H](C(=O)O)N1 | Active | Active |  |  |  |  |
| CCCCC1=C(P(=O)(O)O)N[C@H](C(=O)OCC)CS1 |  |  | < 0.01 | < 0.01 |  |  |
| CCOC(=O)[C@@H]1CSC=C(C(=O)O)N1 |  |  | < 0.01 | < 0.01 |  |  |
| CCCCCCC1=C(P(=O)(O)O)N[C@H](C(=O)OCC)CS1 |  |  | < 0.01 | < 0.01 | 1 to 10 |  |
| CCCCC1=C(P(=O)(O)O)N[C@H](C(=O)O)CS1 |  |  | 1.1 | 0.35 |  | 0.33 |
| CCOC(=O)[C@@H]1CSC(CC)=C(C(=O)O)N1 |  |  |  |  | >10 |  |
| CCCCCCC1=C(P(=O)(O)O)N[C@H](C(=O)O)CS1 |  |  | < 0.01 | < 0.01 |  |  |
| CC(C)C1=C(P(=O)(O)O)N[C@H](C(=O)O)CS1 | inactive | Active |  |  |  |  |
